Results on ten compounds are retold here after ChEMBL document CHEMBL1150215, “Strychnogucines A and B, two new antiplasmodial bisindole alkaloids from Strychnos icaja” (J Nat Prod, 2001).

Structures are written as SMILES. Bounds are passed on as bounds.

Usually IC50 stands for the concentration that inhibits the measured activity by half. A lower IC50 goes with greater potency. By IC90 is commonly meant the concentration needed for an effect of 90%. Low values mean greater potency, high ones weaker potency.

A short description of series [1]: Selectivity index, ratio of IC50 for human KB cells to IC50 for chloroquine-sensitive Plasmodium falciparum FCA 20 Ghana. The format is toxicity, cell-based. As to conditions: KB cells versus Plasmodium falciparum FCA 20 Ghana, read-out: Ratio IC50. An outline of the steps: (§1)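 SI is cytotoxicity IC50 divided by antiplasmodial IC50. Cytotoxicity was measured on cultured KB cancer cells or WI38 human fibroblasts in microplates by WST-1 tetrazolium colorimetric assay, with emetine and usambarensine as references.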

Series [2] is described as follows: Selectivity index, ratio of IC50 for human WI38 cells to IC50 for chloroquine-resistant Plasmodium falciparum W2 Indochina. The series is classed as toxicity, cell-based, WI-38. As to conditions: WI38 cells versus Plasmodium falciparum W2 Indochina, read-out: Ratio IC50. An outline of the steps:
as §1

In the next series the test system is KB. Kind of series: Cytotoxicity against human KB cells by WST1 assay. The series is classed as cell-based. In short, it runs like this:
(§2)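 Cells grown as in earlier work and exposed to samples in 96-well microplates. Viability read by colorimetric assay with the tetrazolium salt WST-1. Emetine and usambarensine base run as reference compounds. Results given as IC50 in μM.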
On the technique in general: Tetrazolium dyes change colour on reduction, which living cells bring about.

Series [3] in a line: Selectivity index, ratio of IC50 for human KB cells to IC50 for chloroquine-resistant Plasmodium falciparum W2 Indochina. The settings on record: KB cells versus Plasmodium falciparum W2 Indochina, read-out: Ratio IC50. The series is classed as toxicity, cell-based. An outline of the steps: as §1
Series [4] is described as follows: Selectivity index, ratio of IC50 for human WI38 cells to IC50 for chloroquine-sensitive Plasmodium falciparum FCA 20 Ghana. The format is toxicity, cell-based, WI-38. As to conditions: WI38 cells versus Plasmodium falciparum FCA 20 Ghana, read-out: Ratio IC50. In short, it runs like this:
as §1

In series [5] the test system is Plasmodium falciparum. Kind of series: Antiplasmodial activity against chloroquine-sensitive Plasmodium falciparum F32-Tanzania by [3H]hypoxanthine uptake. The format is functional, organism-based. In short, it runs like this:
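Asexual erythrocytic stages kept in continuous in vitro culture (Trager and Jensen method). Eight 4-fold dilutions per sample, final concentrations 20 μg/mL down to 0.0012 μg/mL, each tested in duplicate. Growth read as [³H]hypoxanthine incorporation (Desjardins method, Mirovsky modification).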

Series [6] is described as follows: Cytotoxicity against human WI38 cells by WST1 assay. The format is cell-based. As to conditions: WI-38. In short, it runs like this: as §2
The subject of series [7] is Plasmodium falciparum. Kind of series: Antiplasmodial activity against chloroquine-resistant Plasmodium falciparum PFB Brazil by [3H]hypoxanthine uptake. The format is functional, organism-based. In short, it runs like this: (§3)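 Continuous asexual erythrocytic P. falciparum culture (Trager and Jensen). Samples tested as eight 4-fold dilutions, final 20 µg/mL down to 0.0012 µg/mL, in duplicate. Growth read by [3H]hypoxanthine incorporation (Desjardins method, Mirovsky modification). IC50 given as mean ± standard deviation. Differences were tested by Student's t-test at p ≤ 0.05.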

For series [8], the system named is Plasmodium falciparum. Kind of series: Antiplasmodial activity against chloroquine-sensitive Plasmodium falciparum FCA 20 Ghana by [3H]hypoxanthine uptake. The series is classed as functional, organism-based. An outline of the steps:
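Asexual erythrocytic stages kept in continuous in vitro culture (Trager and Jensen method). Eight 4-fold dilutions per sample, final concentrations 20 μg/mL down to 0.0012 μg/mL, each tested in duplicate. Growth read as [³H]hypoxanthine incorporation (Desjardins method, Mirovsky modification). Results given as mean ± standard deviation; differences assessed by Student's t-test, p ≤ 0.05.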

For series [9], the system named is Plasmodium falciparum. Kind of series: Antiplasmodial activity against chloroquine-resistant Plasmodium falciparum W2 Indochina by [3H]hypoxanthine uptake. The format is functional, organism-based. An outline of the steps:
as §3

Take `C/C=C1/CN2[C@@H](C3=C[C@@H]4[C@@H]5N(C3=O)c3ccccc3[C@@]53CCN5C/C(=C/CO)[C@@H]4C[C@H]53)C[C@@]34c5ccccc5N5C(=O)CC=C([C@H]1C[C@H]23)[C@H]54`: the selectivity ratio stood at 19.1 in series [1], 120 in [2], 116 in [3] and 19.8 in series [4]. Moreover, the IC50 is 16.2 µM in the series with KB, 1.26 µM with Plasmodium falciparum [5], 16.8 µM in series [6] and 0.431 µM in the series with Plasmodium falciparum [7]. Further, the IC90 with Plasmodium falciparum [5] is 5.35 µM; with Plasmodium falciparum [7], 1.64 µM; with Plasmodium falciparum [8], 4.35 µM; in the series on Plasmodium falciparum [9], 1.35 µM.

Take `CCN(CC)CCCC(C)Nc1ccnc2cc(Cl)ccc12` (stereo unspecified) [CHLOROQUINE]: the IC90 with Plasmodium falciparum [5] came out at 0.063 µM; with Plasmodium falciparum [7], 1.54 µM; in the series on Plasmodium falciparum [8], 0.119 µM; with Plasmodium falciparum [9] it was 1.75 µM.

In the series on KB, `CC[C@H]1CN2CCc3cc(OC)c(OC)cc3[C@@H]2C[C@@H]1C[C@H]1NCCc2cc(OC)c(OC)cc21` [EMETINE] had an IC50 of 0.056 µM.

`C/C=C1/CN2[C@@H](C3=C[C@@H]4[C@@H]5N(C3=O)c3ccccc3[C@@]53CCN5C/C(=C/C)[C@@H]4C[C@H]53)C[C@@]34c5ccccc5N5C(=O)CC=C([C@H]1C[C@H]23)[C@H]54` [ISOSUNGUCINE]: the selectivity ratio in [1] worked out at 6.8; in series [2] it was 34.7; in series [3], 34; in series [4] it was 7. Besides, the IC50 is 9 µM in the series on KB and 9.2 µM in [6]. The IC90 with Plasmodium falciparum [8] stood at 7.06 µM; in the series on Plasmodium falciparum [9] it was 1.72 µM.

The compound `OC(c1cc(C(F)(F)F)nc2c(C(F)(F)F)cccc12)C1CCCCN1` (stereo unspecified) [MEFLOQUINE] showed an IC90 with Plasmodium falciparum [5] of 0.354 µM. In the series on Plasmodium falciparum [7], inhibition was half-maximal at 0.002 µM (IC50) and the IC90 was found to be 0.006 µM.

Regarding `C=C[C@H]1CN2CC[C@H]1C[C@H]2[C@H](O)c1ccnc2ccc(OC)cc12` [QUININE], the IC90 in the series with Plasmodium falciparum [8] worked out at 1.91 µM; in the series on Plasmodium falciparum [9], 1.72 µM.

`C/C=C1/CN2[C@@H]([C@@H]3C(=O)N4c5ccccc5[C@@]56CCN7CC8=CCO[C@@H]3[C@@H]([C@H]45)[C@H]8C[C@H]76)C[C@@]34c5ccccc5N5C(=O)CC=C([C@H]1C[C@H]23)[C@H]54` [STRYCHNOGUCINE A]: the 50% inhibitory concentration (IC50) is 4.81 µM in the series with Plasmodium falciparum [5], 3.2 µM in the series with Plasmodium falciparum [7] and 2.31 µM with Plasmodium falciparum [8]. In addition, the results for the IC90 with Plasmodium falciparum [5], in the series with Plasmodium falciparum [7] and in the series on Plasmodium falciparum [8] were 9.54 µM, 9.4 µM and 6.98 µM, respectively.

On to `O=C1C[C@@H]2OCC=C3CN4[C@@H](C5=C[C@@H]6[C@@H]7N(C5=O)c5ccccc5[C@@]75CCN7C/C(=C/CO)[C@@H]6C[C@H]75)C[C@]56c7ccccc7N1[C@H]5[C@@H]2[C@H]3C[C@H]46` [STRYCHNOGUCINE B], for which the selectivity ratio in series [1] is more than 24.3; in series [2] it was 182; in series [3], more than 176; in [4], 25.1. Further, the half-inhibitory concentration (IC50) is more than 15 µM in the series on KB, 0.51 µM in the series with Plasmodium falciparum [5], 15.5 µM in [6] and 0.202 µM in the series on Plasmodium falciparum [7]. For the same compound, the results for the IC90 with Plasmodium falciparum [5], with Plasmodium falciparum [7] and with Plasmodium falciparum [8] were 3.23 µM, 1.15 µM and 3.79 µM, respectively.

On to `C/C=C1/CN2CC[C@]34c5ccccc5N5C(=O)C([C@H]6C[C@]78c9ccccc9N9C(=O)C=C[C@@H]([C@H]97)[C@H]7C[C@@H]8N6C/C7=C/C)=C[C@H]([C@H]53)[C@H]1C[C@H]24` [SUNGUCINE], for which the selectivity ratio in series [1] was 0.8; in series [2], 0.6; in series [3] it was 0.6; in [4] it was 0.8. The figures for the IC50 (in the series on KB; in series [6]) were 6.2 µM and 6 µM, respectively. Besides, the IC90 in the series on Plasmodium falciparum [8] came out at 26.3 µM; in the series with Plasmodium falciparum [9], 33.1 µM.

Turning to `C/C=C1/CN2CCc3c([nH]c4ccccc34)[C@@H]2C[C@@H]1Cc1nccc2c1[nH]c1ccccc12` [USAMBARENSINE], the selectivity ratio in series [1] was 14.8; in series [2], 7.8; in series [3], 36.6; in series [4], 3.1. For the same compound, the 50% inhibitory concentration (IC50) came out at 9.7 µM with KB and 4.62 µM in series [6].
